Records with an inconclusive call do not appear. The source made the active and inactive calls.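 Rule for the calls: active = compounds whose fitted half-maximal growth inhibition dose is no more than ten times the top tested dose; inconclusive = flat curve inhibiting 30 to 70%, or poor curve fit; inactive = flat within 30%, weaker potency, or rising signal.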

The nature of the assay: single-agent toxicity toward C. albicans – CaCi-2 strain, dry powder, set 3, counter-screen for reversing antifungal drug resistance, dose response (AID 488937). The settings on record: C. albicans CaCi-2 growth, Alamar Blue fluorescence, 48 h; series mostly up to 26 µM. The method, boiled down: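 assay system = Candida albicans strain CaCi-2 yeast, fluconazole absent | buffer or medium = RPMI medium without fluconazole | times = 48 h growth at 37 °C, dye 2 h | detection = Alamar Blue fluorescence in RFU[…]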
Regarding `Cn1ccnc1N1CCN(C(=O)c2ccc(Cl)cc2)CC1`, the outcome was inactive.
On to `O=C(c1ccc(Cl)cc1)N1CCN(c2nc3ccccc3s2)CC1`, for which the outcome was inactive.
For the compound `N#Cc1cccnc1N1CCN(C(=O)c2ccc(Cl)cc2)CC1`, the result was inactive.
With `O=C(c1ccc(Cl)cc1)N1CCN(c2nc3ccccc3o2)CC1` the entry was “inactive”; with `O=C(c1ccc(F)cc1)N1CCN(c2ccccn2)CC1`, “inactive”; with `COc1cccnc1N1CCN(C(=O)c2ccc(Cl)cc2)CC1`, “inactive”.
Consider `O=C(c1ccccc1Cl)N1CCN(c2ccccn2)CC1`, for which the outcome was inactive.
Regarding `CCCCC(=O)N1CCN(c2ccccn2)CC1`, the outcome was inactive.
With `O=C(c1ccc(Cl)cc1)N1CCN(c2cccc(C(F)(F)F)n2)CC1` the entry was “inactive”; with `O=C(c1ccc(Cl)cc1)N1CCN(c2ccc(C(F)(F)F)cn2)CC1`, “inactive”; with `N#Cc1ccc(C(=O)N2CCN(c3ccccn3)CC2)cc1`, “inactive”.
With `COc1ccc(C(=O)N2CCN(c3ccccn3)CC2)cc1` the entry was “inactive”.
As to `Cc1ccnc(N2CCN(C(=O)c3ccc(Cl)cc3)CC2)c1`, the outcome was inactive.
Consider `O=C(c1ccc(Cl)cc1)N1CCN(c2ncccn2)CC1`, for which the outcome was inactive.
On to `O=C(c1ccc(Cl)cc1)N1CCN(c2cnccn2)CC1`, for which the outcome was inactive.
Turning to `COCCC(=O)N1CCN(c2ccccn2)CC1`, the outcome was inactive.
Then `O=C(c1ccc(Cl)cc1)N1CCN(c2nccs2)CC1`, with “inactive”.
Consider `Cc1cccc(N2CCN(C(=O)c3ccc(Cl)cc3)CC2)n1`, for which the outcome was inactive.
Consider `CC(C)C(=O)N1CCN(c2ccccn2)CC1`, for which the outcome was inactive.
Then `Cc1ccc(N2CCN(C(=O)c3ccc(Cl)cc3)CC2)nc1`, with “inactive”.
Then `O=C(c1ccccc1)N1CCN(c2ccccn2)CC1`, with “inactive”.
With `Cc1ccc(N2CCN(C(=O)c3ccc(Cl)cc3)CC2)nn1` the entry was “inactive”.
On to `Cc1ccc(C(=O)N2CCN(c3ccccn3)CC2)cc1`, for which the outcome was inactive.

These data come from PubChem BioAssay AID488937 (Broad Institute, 2010).
